Molecules are shown by their SMILES. Entries after “also recorded” stand apart in the source; their conditions may differ.

This test deals with heat shock protein 70 (HSP70). The test is described as follows: Western blot analysis of HSP70 expression in U251 cells. To be noted: for Stress response (heat shock effect and oxidative stress effect) following treatment: effect abrogated by N-acetyl-cysteine; for HSP70 total cell expression (western blot): 5 μM, 24 h post-treatment. Format: cell-based, human. In a few lines:
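U251 glioblastoma cells were grown in DMEM with 10% FBS and 1% penicillin/streptomycin at 37 °C and 5% CO2, plated sub-confluent and grown overnight. They were treated with test compound at 0, 0.1, 0.5, 1 and 5 μM for 24 h. Lysate proteins were quantified, run on SDS–PAGE, transferred to nitrocellulose and probed with anti-HSP70 (1:1000), with actin (1:50,000) as loading control and HRP secondaries (1:5000).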

Consider `C=C1C(=O)O[C@@H]2C[C@@]1(C)OC[C@H]2[C@H]1CC[C@H]2[C@@H]3C[C@@H](O)[C@@]45C[C@H]4CC(=O)[C@]5(C)[C@H]3CC[C@]12C` [Compound 1, (20R,22R,24R)-21,24-epoxy-3α,5α-cyclo-1-oxowitha-25(27)-enolide], for which the “Stress response (heat shock effect and oxidative stress effect) following treatment” value (shortened to “Stress response”) is on record as “do not exhibit this stress response”.
As for `C=C1C(=O)O[C@@H]2C[C@]1(C)OC[C@H]2[C@H]1CC[C@H]2[C@@H]3CC=C4CC=CC(=O)[C@]4(C)[C@H]3C[C@@H](O)[C@]12C` [Compound 2, (20R,22R,24R)-21,24-epoxy-12β-hydroxy-1-oxowitha-2,25,25(27)-trienolide], the “HSP70 total cell expression (western blot)” value (shortened to “HSP70 total cell expression”) is “upregulation was observed; also recorded: markedly upregulated”; the “Stress response” value is listed as “observed”.
For the compound `C=C1C(=O)O[C@@H]2C[C@]1(C)OC[C@H]2[C@H]1CC[C@H]2[C@@H]3CC=C4CC=CC(=O)[C@]4(C)[C@H]3CC[C@]12C` [Compound 3, withametelin], the “HSP70 total cell expression” value was “upregulation was observed; also recorded: markedly upregulated”; the “Stress response” value is listed as “observed”.
For the compound `C=C1C(=O)O[C@@H]2C[C@]1(C)OC[C@H]2[C@H]1CC[C@H]2[C@@H]3C[C@@H](O)[C@@]4(O)CC=CC(=O)[C@]4(C)[C@H]3CC[C@]12C` [Compound 4, withametelin O], the “Stress response” value was “do not exhibit this stress response”.
Consider `C=C1C(=O)O[C@@H]2C[C@]1(C)OC[C@H]2[C@H]1CC[C@H]2[C@@H]3C[C@H]4O[C@]45CC=CC(=O)[C@]5(C)[C@H]3CC[C@]12C` [Compound 5, withametelin F], for which the “HSP70 total cell expression” value was “upregulation was observed; also recorded: markedly upregulated”; the “Stress response” value is recorded as “observed”.

(Values after publication PMC3606642 (Journal of natural products, 2012).)
